The source of these data is ChEMBL document CHEMBL2417388, “Design and synthesis of (4E)-4-(4-substitutedbenzylideneamino)-3-substituted-2,3-dihydro-2-thioxothiazole-5-carbonitrile as novel A2A receptor antagonists” (Bioorg Med Chem, 2013).

One assay deals with HEK293. The experiment in a line: Selectivity ratio of Ki for human A1 receptor expressed in HEK293 cell membranes to Ki for human A2A receptor expressed in HEK293 cell membranes. The format is cell-based.
The target of another assay is T1, Adenosine receptor A1 (Homo sapiens, UniProt P30542).
T1 sequence (P30542 whole entry): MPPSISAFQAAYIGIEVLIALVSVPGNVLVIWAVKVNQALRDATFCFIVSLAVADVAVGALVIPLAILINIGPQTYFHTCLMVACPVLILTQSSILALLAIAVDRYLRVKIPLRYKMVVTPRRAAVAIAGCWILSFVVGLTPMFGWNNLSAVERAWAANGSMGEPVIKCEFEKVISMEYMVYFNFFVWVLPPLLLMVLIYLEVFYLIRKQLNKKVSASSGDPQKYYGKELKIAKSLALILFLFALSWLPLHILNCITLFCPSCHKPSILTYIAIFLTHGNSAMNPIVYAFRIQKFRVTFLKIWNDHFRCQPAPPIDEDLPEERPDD
The experiment in a line: Displacement of [3H]DPCPX from human A1 receptor expressed in HEK293 cell membranes after 60 mins by scintillation counting.

The target of a further assay is Adenosine receptor A2a (Homo sapiens, UniProt P29274). Description: Displacement of [3H]ZM241385 from human A2A receptor expressed in HEK293 cell membranes after 60 mins by scintillation counting.
Sequence of Adenosine receptor A2a (P29274 whole entry): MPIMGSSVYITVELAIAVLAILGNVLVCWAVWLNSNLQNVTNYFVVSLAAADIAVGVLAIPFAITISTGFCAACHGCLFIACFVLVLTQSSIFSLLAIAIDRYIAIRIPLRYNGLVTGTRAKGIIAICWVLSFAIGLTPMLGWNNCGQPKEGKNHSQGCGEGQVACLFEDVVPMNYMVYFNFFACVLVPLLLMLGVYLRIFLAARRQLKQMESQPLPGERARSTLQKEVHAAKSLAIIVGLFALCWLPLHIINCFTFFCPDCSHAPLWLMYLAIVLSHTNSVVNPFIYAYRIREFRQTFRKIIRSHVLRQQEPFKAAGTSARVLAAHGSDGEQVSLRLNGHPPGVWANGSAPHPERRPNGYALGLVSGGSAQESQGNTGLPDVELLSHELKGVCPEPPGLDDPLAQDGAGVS
The test system of assay [1] is Mus musculus. The experiment in a line: Inhibition of haloperidol-induced catalepsy in Swiss albino mouse at 5 to 20 mg/kg, ip administered 30 mins prior haloperidol challenge measured after 120 mins. It counts as functional, organism-based. In short, it runs like this:
(§1)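 Adult male Swiss albino mice (4–6 weeks, 20–30 g), four per group. Compound given ip at 5–20 mg/kg, with 1% acacia in saline as vehicle control. […] Catalepsy scored over time up to 120 min. Mean ± SEM, n = 4, one-way ANOVA and Kruskal–Wallis test.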

Assay [2] relates to Mus musculus. Description: Inhibition of haloperidol-induced catalepsy in Swiss albino mouse at 10 mg/kg, ip administered 30 mins prior haloperidol challenge measured after 120 mins. The format is functional, organism-based. On the set-up: dose 10 mg/kg. The method, boiled down:
as §1

Calls of active or inactive are those of the source. The rule behind the calls is not given here.

For `CCCn1c(/N=C/c2ccc(F)cc2)c(C#N)sc1=S`, the Ratio Ki with HEK293 came to 3390.

As for `N#Cc1sc(=S)n(CCc2ccccc2)c1/N=C/c1ccc(F)cc1`, the figures for the Ki on Adenosine receptor A1 and at Adenosine receptor A2a were 889000 pM and 2640 pM, respectively. For the same compound, the Ratio Ki in the assay on HEK293 is 337.

Turning to `CCCn1c(/N=C/c2ccc(Br)cc2)c(C#N)sc1=S`, the Ki on Adenosine receptor A1 is 607000 pM; on Adenosine receptor A2a, 1800 pM. In the assay with HEK293, the Ratio Ki was 337.

As to `N#Cc1sc(=S)n(-c2ccccc2)c1/N=C/c1ccc(Br)cc1`, the inhibition entry with Mus musculus [1] and with Mus musculus [2] was “Active” each time.

With `CCCn1c(/N=C/c2ccc(Cl)cc2)c(C#N)sc1=S`, the Ratio Ki in the assay with HEK293 is 0.042.

Consider `Nc1nc2c(cnn2CCc2ccccc2)c2nc(-c3ccco3)nn12`, for which the inhibition entry in the assay on Mus musculus [1] and in the assay with Mus musculus [2] was “Active” each time.

As for `CCn1c(/N=C/c2ccc(Br)cc2)c(C#N)sc1=S`, the affinity at Adenosine receptor A1 corresponds to a Ki of 0.74 pM. Further, the Ratio Ki in the assay on HEK293 worked out at 0.074.

Take `CCn1c(/N=C/c2ccc(F)cc2)c(C#N)sc1=S`: the affinity at Adenosine receptor A1, expressed as Ki, was 0.59 pM. Further, the Ratio Ki in the assay with HEK293 came to 5.3e-05.

Consider `CCCCn1c(/N=C/c2ccc(F)cc2)c(C#N)sc1=S`, for which the results for the Ki on Adenosine receptor A1 and at Adenosine receptor A2a were 16700 pM and 27 pM, respectively. Also, the Ratio Ki in the assay with HEK293 worked out at 619.

Take `N#Cc1sc(=S)n(-c2ccccc2)c1/N=C/c1ccc(Cl)cc1`: in the assay with HEK293, the Ratio Ki came out at 2950.

For `N#Cc1sc(=S)n(CCc2ccccc2)c1/N=C/c1ccc(Br)cc1`, the Ki came out at 250 pM at Adenosine receptor A1 and 67 pM at Adenosine receptor A2a. For the same compound, in the assay with HEK293, the Ratio Ki was found to be 3.73.

As to `CCCCn1c(/N=C/c2ccc(Br)cc2)c(C#N)sc1=S`, the Ratio Ki with HEK293 came out at 0.013.

Regarding `CCn1c(/N=C/c2ccc(Cl)cc2)c(C#N)sc1=S`, the Ki was 19800 pM on Adenosine receptor A1 and 1440 pM on Adenosine receptor A2a. Further, the Ratio Ki with HEK293 is 13.8.

Consider `N#Cc1sc(=S)n(-c2ccccc2)c1/N=C/c1ccc(F)cc1`, for which the Ki at Adenosine receptor A1 was 0.63 pM; on Adenosine receptor A2a, 4.7 pM. The Ratio Ki with HEK293 came to 0.13.

As to `CCCCn1c(/N=C/c2ccc(Cl)cc2)c(C#N)sc1=S`, the Ratio Ki with HEK293 was 2570.
